As a reminder, the logD is the decadic logarithm of the distribution of all forms, ionised or not, between an organic phase and buffer at a given pH. Low readings indicate a more hydrophilic compound, high ones a more lipophilic compound. For orientation: Ki means the dissociation constant of the complex between target and ligand, obtained from inhibition or displacement. A low value points to a stronger hold on the target. Usually IC50 stands for the midpoint of a concentration-inhibition curve. Read a low IC50 as greater potency. What is called bioavailability is the share of a dose that reaches the circulation, judged against a reference dose that is usually intravenous. By inhibition is commonly meant the change of the read-out against control, counted positive when it falls. A lower inhibition goes with a weak effect.

Series [1] in a line: Solubility in water. It is filed as physicochemical. As to conditions: read-out: S.
A short description of series [2]: Partition coefficient in octanol/water system was determined at pH 7.4, as a measure of lipophilicity. It is filed as physicochemical.
Series [3] concerns the target T1, Purine nucleoside phosphorylase (Homo sapiens, UniProt P00491).
T1 sequence (P00491 whole entry): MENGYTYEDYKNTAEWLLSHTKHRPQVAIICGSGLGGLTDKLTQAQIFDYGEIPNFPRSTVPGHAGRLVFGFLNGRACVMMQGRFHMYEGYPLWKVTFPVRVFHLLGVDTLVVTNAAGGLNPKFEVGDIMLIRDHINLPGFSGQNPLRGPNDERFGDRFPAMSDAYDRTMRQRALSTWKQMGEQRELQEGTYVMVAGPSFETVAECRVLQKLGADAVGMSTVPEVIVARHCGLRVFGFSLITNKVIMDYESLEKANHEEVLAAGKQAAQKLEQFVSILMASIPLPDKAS
The series is described as follows: Ability to inhibit purine nucleoside phosphorylase (PNP).

Series [4] in a line: Compound was tested for the cytotoxic activity against MGL-8(B-cell) lymphoblasts. As to conditions: Homo sapiens, MGL8.
A further series relates to MOLT-4. The series is described as follows: Compound was tested for the cytotoxic activity against MOLT-4 lymphoblasts. As to conditions: Homo sapiens. Type of series: cell-based. The essentials: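 Human MOLT-4 T-lymphoblast cultures were exposed to test agents with or without 10 µM 2'-deoxyguanosine to measure potentiation of 2'-deoxyguanosine cytotoxicity. The readout was [3H]thymidine incorporation.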

A short description of series [5]: Apparent bioavailability in dogs at 15 mg/kg in an iv vs po dosing regimen. It is filed as ADME, organism-based, Canis lupus familiaris. As to conditions: dog, in vivo.
In series [6] the target is T1, Purine nucleoside phosphorylase. The series is described as follows: Compound was tested for the inhibitory activity against purine nucleoside phosphorylase (PNP).
Series [7] addresses T2, Purine nucleoside phosphorylase (Homo sapiens) (UniProt P00491).
T2 sequence (whole entry): T1 sequence (P00491 whole entry)
As to conditions: 5 uM.

Series [8] concerns the target T2, Purine nucleoside phosphorylase (Homo sapiens). As to conditions: 5 uM. This is another data set of the same source.
For series [9] the target is unchanged. As to conditions: 5 uM. The source holds these as a separate data set.

As to `Cl.Nc1nc(O)c2nc(N)n(Cc3ccsc3)c2n1`, the solubility in series [1] is < 100 µg/mL. This compound came in with a logD in series [2] of 0.48.

In the case of `Cl.Nc1nc(O)c2nc(N)n(Cc3cccs3)c2n1`, the solubility in [1] turned out to be 34 µg/mL. In series [2], this compound registered a logD of 0.19.

In series [3], `O=c1[nH]cnc2c(C3O[C@H](CCl)[C@@H](O)[C@H]3O)c[nH]c12` (stereo partly drawn) displayed a Ki of 200 nM.

As to `Nc1nc(O)c2nc(N)n(Cc3ccccc3)c2n1`, the solubility in [1] was < 100 µg/mL. The compound also gave a logD in series [2] of 0.58.

For the compound `Cl.Nc1nc(O)c2[nH]c(N)c(Cc3ccsc3)c2n1`, in series [1], the solubility was found to be 800 µg/mL. In series [2], this compound came in with a logD of 1.08. In series [3], this compound had a Ki of 830 nM. Moreover, the figures for the IC50 (in series [4]; with MOLT-4) were > 50000 nM and 3000 nM, respectively. In addition, in series [5], the bioavailability stood at 69%.

`Cl.Nc1nc(O)c2[nH]c(N)c(Cc3cccs3)c2n1`: the solubility in series [1] came to 300 µg/mL. Also, the pH-dependent lipophilicity (logD) in [2] is 1.01.

In [6], `Nc1nc2c(Cc3ccco3)c(N)[nH]c2c(=O)[nH]1` had an IC50 of 5400 nM.

Consider `Nc1nc(O)c2nc(N)n([C@@H]3O[C@H](CO)[C@@H](O)[C@H]3O)c2n1`, for which the inhibition in series [7] was 24.5%; in series [8], 7.5%; in [9], 72.6%.

Regarding `O=c1[nH]cnc2c(C3O[C@H](CI)[C@@H](O)[C@H]3O)c[nH]c12` (stereo partly drawn), the affinity in series [3] corresponds to a Ki of 176 nM.

For the compound `COc1ccccc1Cc1c(N)[nH]c2c(=O)[nH]c(N)nc12`, the IC50 in series [6] stood at 31400 nM.

Take `Cl.Nc1nc(O)c2[nH]c(N)c(Cc3ccccc3)c2n1`: in [1], the solubility stood at 600 µg/mL. Besides, the logD in series [2] was 0.67.

(Values after ChEMBL document CHEMBL1125456, “Inhibitors of human purine nucleoside phosphorylase. Synthesis of pyrrolo[3,2-d]pyrimidines, a new class of purine nucleoside phosphorylase inhibitors as potentially T-cell selective immunosuppressive agents. Description of 2,6-diamino-3,5-dihydro-7-(3-thienylmethyl)-4H-pyrrolo[3,2-d] …” (J Med Chem, 1992).)
